The values that follow come from ChEMBL document CHEMBL1139306, “Design and synthesis of pyrazole derivatives as potent and selective inhibitors of tissue-nonspecific alkaline phosphatase (TNAP)” (Bioorg Med Chem Lett, 2009).

Chain of Glyceraldehyde-3-phosphate dehydrogenase (P04406 whole entry): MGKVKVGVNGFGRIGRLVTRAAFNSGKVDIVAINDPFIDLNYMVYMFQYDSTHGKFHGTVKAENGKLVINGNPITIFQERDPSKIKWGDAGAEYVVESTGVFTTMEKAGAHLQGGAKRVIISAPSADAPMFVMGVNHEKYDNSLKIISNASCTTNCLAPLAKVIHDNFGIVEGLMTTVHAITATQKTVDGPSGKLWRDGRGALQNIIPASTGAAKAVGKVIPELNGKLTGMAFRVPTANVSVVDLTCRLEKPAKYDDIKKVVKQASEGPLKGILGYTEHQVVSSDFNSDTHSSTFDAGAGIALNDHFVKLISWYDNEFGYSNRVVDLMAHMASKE

The first experiment addresses Glyceraldehyde-3-phosphate dehydrogenase (Homo sapiens, UniProt P04406). As to the kind of experiment: Inhibition of GAPDH.
For orientation: IC50 means the concentration at which inhibition is half-maximal. A high value points to a need for much substance. Compound `O=C(NCCO)c1cc(-c2ccc(Cl)c(Cl)c2Cl)n[nH]1` registered an IC50 above 10000 nM.

A further experiment has as its target T1, Alkaline phosphatase, tissue-nonspecific isozyme (Homo sapiens, UniProt P05186).
T1 sequence (P05186 whole entry): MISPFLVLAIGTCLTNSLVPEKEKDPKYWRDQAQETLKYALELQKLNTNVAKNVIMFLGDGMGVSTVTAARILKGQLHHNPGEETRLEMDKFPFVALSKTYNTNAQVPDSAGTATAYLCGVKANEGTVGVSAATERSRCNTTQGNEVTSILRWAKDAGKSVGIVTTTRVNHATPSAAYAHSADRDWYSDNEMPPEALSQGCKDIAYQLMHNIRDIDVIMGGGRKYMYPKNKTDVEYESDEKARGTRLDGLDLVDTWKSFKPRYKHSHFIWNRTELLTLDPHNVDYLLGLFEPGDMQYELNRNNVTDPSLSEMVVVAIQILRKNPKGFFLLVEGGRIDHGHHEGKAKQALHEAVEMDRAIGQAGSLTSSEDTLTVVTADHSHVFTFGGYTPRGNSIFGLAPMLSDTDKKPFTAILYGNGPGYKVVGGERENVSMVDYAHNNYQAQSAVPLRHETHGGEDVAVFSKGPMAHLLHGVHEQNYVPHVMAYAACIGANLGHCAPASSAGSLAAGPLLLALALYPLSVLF
Briefly: Inhibition of TNSALP. An outline of the steps: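 TNAP activity read on an EnVision plate reader in 100 mM diethanolamine-HCl, pH 9.8, with 1 mM MgCl₂, 20 μM ZnCl₂ and 50 μM CDP-star as substrate.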
In turn, `O=C(NCCCO)c1cc(-c2ccc(Cl)cc2Cl)n[nH]1` yielded a half-maximal inhibitory concentration (IC50) of 31 nM.

With `O=C(c1cc(-c2ccc(Cl)cc2Cl)n[nH]1)N1CCCCCC1`, the IC50 was found to be 1450 nM.

On to `O=C(c1cc(-c2cc(F)c(Cl)cc2Cl)n[nH]1)N(CCO)CCO`, for which the IC50 came to 127 nM.

In the case of `NNC(=O)c1cc(-c2ccc(Cl)cc2Cl)n[nH]1`, the IC50 turned out to be 44 nM.

For `CN1CCN(C(=O)c2cc(-c3ccc(Cl)cc3Cl)n[nH]2)CC1`, half-maximal inhibition (IC50) was put at 828 nM.

For `CC(C)CCNC(=O)c1cc(-c2ccc(Cl)cc2Cl)n[nH]1`, the IC50 came out at 459 nM.

Take `O=C(NCCO)c1cc(-c2cc(F)c(Cl)cc2Cl)n[nH]1`: the IC50 came to 100 nM.

As for `CC(C)NC(=O)c1cc(-c2ccc(Cl)cc2Cl)n[nH]1`, half-maximal inhibition (IC50) required 51 nM.

As to `O=C(NCCO)c1cc(-c2cc(F)c(F)cc2F)n[nH]1`, inhibition was half-maximal at 134 nM (IC50).

Compound `O=C(NCCO)c1cc(-c2ccc(Cl)cc2Cl)n[nH]1` displayed an IC50 of 44 nM.

As to `CC(C)(C)NC(=O)c1cc(-c2ccc(Cl)cc2Cl)n[nH]1`, the IC50 was 398 nM.

`CCN1CCN(C(=O)c2cc(-c3ccc(Cl)cc3Cl)n[nH]2)CC1` displayed an IC50 of 488 nM.

With `O=C(c1cc(-c2ccc(Cl)cc2Cl)n[nH]1)N(CCO)CCO`, inhibition was half-maximal at 47 nM (IC50).

For `O=C(NCCO)c1cc(-c2ccc(F)cc2F)n[nH]1`, the IC50 turned out to be 35 nM.

`CN(C)C(=O)c1cc(-c2cc(F)c(Cl)cc2Cl)n[nH]1`: the IC50 came to 324 nM.

In turn, `O=C(NCCCO)c1cc(-c2cc(F)c(Cl)cc2Cl)n[nH]1` yielded an IC50 of 56 nM.

As for `O=C(c1cc(-c2ccc(Cl)cc2Cl)n[nH]1)N1CCN(CCO)CC1`, the IC50 was 375 nM.

Compound `CCN(CC)C(=O)c1cc(-c2ccc(Cl)cc2Cl)n[nH]1` yielded an IC50 of 285 nM.

`CC(C)CNC(=O)c1cc(-c2ccc(Cl)cc2Cl)n[nH]1` yielded an IC50 of 82 nM.

`O=C(c1cc(-c2ccc(Cl)cc2Cl)n[nH]1)N1CCOCC1` returned an IC50 of 574 nM.

Regarding `COCCNC(=O)c1cc(-c2ccc(Cl)cc2Cl)n[nH]1`, the half-maximal inhibitory concentration (IC50) is 46 nM.

`CN(C)C(=O)c1cc(-c2ccc(Cl)cc2Cl)n[nH]1` had an IC50 of 119 nM.

The compound `CC(C)NC(=O)c1cc(-c2cc(F)c(Cl)cc2Cl)n[nH]1` returned an IC50 of 4850 nM.

As for `O=C(NCCCCO)c1cc(-c2ccc(Cl)cc2Cl)n[nH]1`, inhibition was half-maximal at 35 nM (IC50).

Test system in a further experiment: not listed separately
As to the kind of experiment: Selectivity of TNSALP over GAPDH.
The compound `O=C(NCCO)c1cc(-c2ccc(Cl)c(Cl)c2Cl)n[nH]1` returned a fold change (FC) of 2000.

Test system in the next experiment: not listed separately
As to the kind of experiment: Selectivity of TNSALP over PLAP.
In the case of `O=C(NCCO)c1cc(-c2ccc(Cl)c(Cl)c2Cl)n[nH]1`, the fold change (FC) amounted to 2000.

The target in another experiment is Alkaline phosphatase, placental type (Homo sapiens, UniProt P05187). Briefly: Inhibition of PLAP.
Chain of Alkaline phosphatase, placental type (P05187 whole entry): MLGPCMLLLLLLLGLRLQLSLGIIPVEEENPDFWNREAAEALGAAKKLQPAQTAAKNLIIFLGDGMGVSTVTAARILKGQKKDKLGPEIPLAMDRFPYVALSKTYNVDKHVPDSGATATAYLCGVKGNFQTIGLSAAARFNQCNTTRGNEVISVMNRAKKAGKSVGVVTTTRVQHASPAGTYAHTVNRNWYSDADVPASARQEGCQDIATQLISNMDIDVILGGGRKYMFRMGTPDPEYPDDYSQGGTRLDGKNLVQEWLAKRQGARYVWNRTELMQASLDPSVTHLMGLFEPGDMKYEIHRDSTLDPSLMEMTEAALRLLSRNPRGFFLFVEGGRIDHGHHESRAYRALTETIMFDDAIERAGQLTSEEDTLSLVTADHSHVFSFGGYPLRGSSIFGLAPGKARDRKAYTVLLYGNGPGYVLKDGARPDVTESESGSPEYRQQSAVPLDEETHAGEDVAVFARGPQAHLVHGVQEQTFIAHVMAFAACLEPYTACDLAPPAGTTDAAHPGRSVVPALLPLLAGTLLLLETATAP
Regarding `O=C(NCCO)c1cc(-c2ccc(Cl)c(Cl)c2Cl)n[nH]1`, the IC50 was above 10000 nM.
